Active and inactive are the calls of the source. No cut-off for these calls is given here.
What was measured:
[1] = target: T1, Adenosine receptor A1 (Rattus norvegicus) (UniProt P25099); experiment: Percent displacement from adenosine A1 receptor at 10e-7 M in rat brain membrane in vitro.; format: cell membranes
T1 sequence (whole entry): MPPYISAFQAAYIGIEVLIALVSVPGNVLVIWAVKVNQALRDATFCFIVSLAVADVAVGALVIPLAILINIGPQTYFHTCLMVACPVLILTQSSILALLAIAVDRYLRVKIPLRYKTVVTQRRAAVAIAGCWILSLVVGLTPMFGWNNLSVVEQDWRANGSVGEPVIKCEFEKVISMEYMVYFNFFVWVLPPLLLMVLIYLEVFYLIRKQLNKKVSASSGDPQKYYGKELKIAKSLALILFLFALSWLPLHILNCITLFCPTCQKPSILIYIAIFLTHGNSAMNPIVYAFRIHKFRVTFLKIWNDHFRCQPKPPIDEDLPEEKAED

[2] = target: T2, Adenosine A2 receptor (Rattus norvegicus) (UniProt P29276+P30543); experiment: Percent displacement from adenosine A2 receptor at 10e-5 M in rat striatal membrane in vitro.; format: cell membranes
[3] = target: T1, Adenosine receptor A1 (Rattus norvegicus); experiment: Percent displacement from adenosine A1 receptor at 10e-5 M in rat brain membrane in vitro.; format: cell membranes
[4] = target: T2, Adenosine A2 receptor (Rattus norvegicus); experiment: Percent displacement from adenosine A2 receptor at 10e-7 M in rat striatal membrane in vitro.; format: cell membranes; conditions: Striatum
[5] = test system: Mus musculus; experiment: Effective dose for phenylbenzoquinone-induced writhing in mice after peroral administration expressed as analgesic activity.; format: functional
Procedure, shortened: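 Mice dosed orally (0.5 mL/20 g); 1 h later given 0.02% phenylbenzoquinone in hydroalcoholic solution ip (0.20-0.24 mL). Writhings and stretches counted from minute 5 to minute 10. Six animals per group. Inhibition taken against the control mean; ED50 (50% decrease) by linear regression.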

[6] = target: Adenosine A2 receptor (Rattus norvegicus, UniProt P29276+P30543); experiment: Binding affinity for adenosine A2 receptor in vitro using rat striatal membrane.; format: cell membranes
Procedure, shortened: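 Rat striatal membranes in 50 mM Tris-HCl, 10 mM MgCl2, pH 7.7, adenosine deaminase treated (1 U/mL, 30 min). Incubated with [3H]NECA (4 nM, 50 μL) plus 0.11 μM cyclopentyladenosine and competitor for 60 min at 25 °C. Nonspecific binding defined with 5 μM NECA. GF/B filtration, scintillation counting, triplicate. IC50 from log-logit regression, Ki via Cheng-Prusoff, one experiment.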

[7] = target: T3, Adenosine receptor A1 (Rattus norvegicus, UniProt P25099); experiment: Binding affinity for adenosine A1 receptor in vitro using rat brain membranes.; format: cell membranes
T3 sequence (P25099 whole entry): T1 sequence (whole entry)
Procedure, shortened: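 Whole rat brain membranes, homogenized in 50 mM Tris-HCl pH 7.4 and spun at 1090g then 48000g, pretreated with adenosine deaminase 1 U/mL for 30 min. Nonspecific binding defined with 10 μM PIA. Separated by GF/B filtration and scintillation counted, in triplicate. IC50 from log-logit regression, Ki via Cheng-Prusoff, one experiment.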

Displacement [1] [%]	Displacement [2] [%]	Displacement [3] [%]	Displacement [4] [%]	Ki [6] [µM]	Ki [7] [µM]	SMILES	ED50 ([5]; po) [mg/kg]	ED50 [5]
50	70	100	3	0.89	0.062	Cc1ccc(C)c(Cn2cc(CCNc3ncnc4c3ncn4[C@@H]3O[C@H](C(=O)NC4CC4)[C@@H](O)[C@H]3O)c3cc(C)ccc32)c1	0.9	–
40	93	98	27	–	–	Cc1ccccc1Cn1cc(CCNc2ncnc3c2ncn3C2O[C@H](C(=O)NC3CC3)[C@@H](O)[C@H]2O)c2ccccc21 (some centres not stated)	< 3	–
12	68	80	0	3	1.4	CNC(=O)[C@H]1O[C@@H](n2cnc3c(NCCc4cn(Cc5cc(C)ccc5C)c5ccccc45)ncnc32)[C@H](O)[C@@H]1O	10.2	–
4	91	87	14	0.39	0.12	CC(C)n1cc(CCNc2ncnc3c2ncn3[C@@H]2O[C@H](C(=O)NC3CC3)[C@@H](O)[C@H]2O)c2ccccc21	1.6	–
42	89	100	23	0.81	0.17	COc1ccccc1Cn1cc(CCNc2ncnc3c2ncn3C2O[C@H](C(=O)NC3CC3)[C@@H](O)[C@H]2O)c2ccccc21 (some centres not stated)	2.3	–
5	19	5	0	–	–	Cc1ccc(C)c(Cn2cc(CCNc3ncnc4c3ncn4C3O[C@H](C(=O)NCCN4CCOCC4)[C@@H](O)[C@H]3O)c3ccccc32)c1 (some centres not stated)	> 60	–
26	85	93	9	0.67	0.14	Cc1ccc(C)c(Cn2cc(CCNc3ncnc4c3ncn4C3O[C@H](C(=O)NC4CC4)[C@@H](O)[C@H]3O)c3ccccc32)c1 (some centres not stated)	2.4	–
45	85	96	21	–	–	CC(Cc1cn(C2CCCC2)c2ccccc12)Nc1ncnc2c1ncn2C1O[C@H](C(=O)NC2CC2)[C@@H](O)[C@H]1O (some centres not stated)	2.2	–
90	96	99	44	0.12	0.0083	O=C(NC1CC1)[C@H]1OC(n2cnc3c(NCCc4cn(CCN5CCCCC5)c5ccccc45)ncnc32)[C@H](O)[C@@H]1O (some centres not stated)	7.3	–
76	91	99	29	0.27	–	Cn1cc(CCNc2ncnc3c2ncn3C2O[C@H](C(=O)NC3CC3)[C@@H](O)[C@H]2O)c2ccccc21 (some centres not stated)	3	–
21	90	96	28	0.35	0.11	O=C(NC1CC1)[C@H]1O[C@@H](n2cnc3c(NCCc4cn(C5CCCC5)c5ccccc45)ncnc32)[C@H](O)[C@@H]1O	1.5	–
20	71	84	10	–	–	O=C(NC1CC1)[C@H]1OC(n2cnc3c(NCCc4c(-c5ccccc5)[nH]c5ccccc45)ncnc32)[C@H](O)[C@@H]1O (some centres not stated)	27.1	–
56	80	100	17	0.28	0.039	C=CCn1cc(CCNc2ncnc3c2ncn3C2O[C@H](C(=O)NC3CC3)[C@@H](O)[C@H]2O)c2ccccc21 (some centres not stated)	5.3	–
71	97	100	59	0.14	0.011	OC[C@H]1O[C@@H](n2cnc3c(NCCc4cn(Cc5ccc(Cl)cc5)c5ccccc45)ncnc32)[C@H](O)[C@@H]1O	40.8	–
42	100	98	59	–	–	COc1ccc(Cn2cc(CCNc3ncnc4c3ncn4C3O[C@H](C(=O)NC4CC4)[C@@H](O)[C@H]3O)c3ccccc32)cc1 (some centres not stated)	71.6	–

The next lines start with the compound.

SMILES	Displacement [1] [%]	Displacement [2] [%]	Displacement [3] [%]	Displacement [4] [%]	Ki [6] [µM]	Ki [7] [µM]	ED50 ([5]; po) [mg/kg]	ED50 [5]
CN(C)c1ccccc1Cn1cc(CCNc2ncnc3c2ncn3C2O[C@H](C(=O)NC3CC3)[C@@H](O)[C@H]2O)c2ccccc21 (some centres not stated)	33	92	99	5	0.76	0.17	1.9	–
O=C(NC1CC1)[C@H]1O[C@@H](n2cnc3c(NCCc4cn(CCN5CCCC5)c5ccccc45)ncnc32)[C@H](O)[C@@H]1O	96	95	100	53	0.058	0.0075	44.2	–
O=C(NC1CC1)[C@H]1OC(n2cnc3c(NCCc4cn(Cc5ccccn5)c5ccccc45)ncnc32)[C@H](O)[C@@H]1O (some centres not stated)	–	–	–	–	0.39	0.039	–	–
O=C(NC1CC1)[C@H]1OC(n2cnc3c(NCCc4cn(Cc5ccc(Cl)cc5)c5ccccc45)ncnc32)[C@H](O)[C@@H]1O (some centres not stated)	46	91	98	30	0.32	0.05	0.9	–
Cc1c(CCNc2ncnc3c2ncn3[C@@H]2O[C@H](C(=O)NC3CC3)[C@@H](O)[C@H]2O)c2ccccc2n1C1CCCC1	15	92	77	6	2.18	0.895	0.5	–
O=C(NC1CC1)[C@H]1OC(n2cnc3c(NCCc4cn(Cc5ccc(Cl)s5)c5ccccc45)ncnc32)[C@H](O)[C@@H]1O (some centres not stated)	47	82	100	6	–	–	26.2	–
COCCn1cc(CCNc2ncnc3c2ncn3[C@@H]2O[C@H](C(=O)NC3CC3)[C@@H](O)[C@H]2O)c2ccccc21	61	90	98	19	0.37	0.023	1.2	–
Cc1ccc(C)c(Cn2cc(C(C)CNc3ncnc4c3ncn4[C@@H]3O[C@H](C(=O)NC4CC4)[C@@H](O)[C@H]3O)c3ccccc32)c1 (some centres not stated)	28	61	97	0	2.5	0.2	0.9	–
O=C(NC1CC1)[C@H]1OC(n2cnc3c(NCCc4cn(Cc5ccccc5)c5ccccc45)ncnc32)[C@H](O)[C@@H]1O (some centres not stated)	35	94	99	41	0.27	0.04	18.1	–
Cc1ccc(C)c(Cn2c(C)c(CCNc3ncnc4c3ncn4C3O[C@H](C(=O)NC4CC4)[C@@H](O)[C@H]3O)c3ccccc32)c1 (some centres not stated)	5	60	56	7	–	–	1.2	–
Cc1ccc(C)c(Cn2cc(CCNc3ncnc4c3ncn4[C@@H]3O[C@H](C(=O)NC4CC4)[C@@H](O)[C@H]3O)c3cc(Cl)ccc32)c1	47	77	99	10	0.66	0.15	6.3	–
COc1ccc2c(c1)c(CCNc1ncnc3c1ncn3C1O[C@H](C(=O)NC3CC3)[C@@H](O)[C@H]1O)cn2Cc1cc(C)ccc1C (some centres not stated)	16	91	100	17	–	–	46.3	–
O=C(NC1CC1)[C@H]1OC(n2cnc3c(NCCc4cn(CCN5CCOCC5)c5ccccc45)ncnc32)[C@H](O)[C@@H]1O (some centres not stated)	52	88	100	20	–	–	> 30	–
OC[C@H]1OC(n2cnc3c(NCCc4cn(Cc5c(Cl)cccc5Cl)c5ccccc45)ncnc32)[C@H](O)[C@@H]1O (some centres not stated)	15	91	92	35	–	–	–	inactive

Source: ChEMBL document CHEMBL1127433, “N6-substituted adenosine receptor agonists. Synthesis and pharmacological activity as potent antinociceptive agents” (J Med Chem, 1994)
